# Rows were chosen to be rich in hits. Some 5.8% of all compounds tested hit in one or more screens of this group.
# WT yeast gro inh = growth inhibition of WT yeast, mitochondrial fusion screen; mitochondrial fusion phenotypic screen, WT strain; actives 2.1% (n = 190,000); AID 1362; inhibition, % at 10 µM; in the data active = inhibition above about 58%; tested in S. cerevisiae
# 14-3-3 Bad inh = disrupts binding of bovine 14-3-3 zeta to phospho-Bad peptide. actives 0.71% (n = 220,000). TR-FRET 14-3-3zeta/Dy647-pBad peptide displacement, 1 h. AID 781. P63103. inhibition, % at 21.7 µM;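 active = inhibition above about 70%, limit read from the data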
# Target sequence (P63103 whole entry, looked up): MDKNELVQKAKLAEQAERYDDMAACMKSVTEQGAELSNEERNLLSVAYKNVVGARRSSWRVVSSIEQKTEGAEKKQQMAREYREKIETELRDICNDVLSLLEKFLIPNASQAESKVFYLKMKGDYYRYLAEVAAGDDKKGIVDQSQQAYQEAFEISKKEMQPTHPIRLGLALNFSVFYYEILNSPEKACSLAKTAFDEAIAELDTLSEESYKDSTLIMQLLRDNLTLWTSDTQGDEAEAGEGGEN
# ROMK primary = modulates human ROMK potassium channel activity | P48048 | B-score at 10 µM | Tet-inducible ROMK, thallium flux fluorescence; actives lie on both sides | actives 2% (n = 130,000);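 active = signal ratio slope over the read window, or its plate-corrected B-score, at least 3 SD from the plate mean, either direction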;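 note: B-score of the F/F0 ratio slope over 7 to 12 s after thallium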
# Target sequence (P48048 whole entry, looked up): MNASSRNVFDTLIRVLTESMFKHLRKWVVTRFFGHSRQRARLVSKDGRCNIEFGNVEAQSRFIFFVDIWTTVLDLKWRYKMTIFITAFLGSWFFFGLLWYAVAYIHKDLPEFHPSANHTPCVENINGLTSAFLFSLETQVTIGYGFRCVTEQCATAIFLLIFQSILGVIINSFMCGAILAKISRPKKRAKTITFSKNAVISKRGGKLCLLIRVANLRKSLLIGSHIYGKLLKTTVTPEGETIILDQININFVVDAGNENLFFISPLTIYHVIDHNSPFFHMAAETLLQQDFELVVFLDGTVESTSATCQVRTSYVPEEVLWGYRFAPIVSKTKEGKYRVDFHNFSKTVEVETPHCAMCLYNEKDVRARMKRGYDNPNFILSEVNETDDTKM
# RBBP9 inh = inhibitors of human serine hydrolase RBBP9 | O75884 | AID 1515 | recombinant RBBP9, FP-Rh probe fluorescence polarization | actives 0.2% (n = 220,000) | inhibition, % at 7.94 µM;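 active = inhibition above the campaign mean of all tested compounds plus 3 SD, cut at about 14% in these data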
#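 Assay system: recombinant human RBBP9; Reagent: Serine-hydrolase probe FP-Rh, 375 nM pre-mixing; Doses: 7.94 µM single dose, 0.794% DMSO; Incubation: 30 min then 45 min, 25 °C; Detection: fluorescence polarization (mP), excitation 525 nm, emission 598 nm; Evaluation: percent inhibition from mP, scaled between DMSO and no-protein wells.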
# Cl transport mod = modulators of human KCC2 chloride dependent transport; Q9H2X9; KCC2 cells, thallium flux FluoZin-2 fluorescence; B-score of Tl+ flux slope (higher = more flux/activation; lower = inhibition) at 10 µM; actives 2.2% (n = 190,000); AID 1456;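 active = thallium flux slope and its plate-corrected score both differing from the plate sample mean at a set confidence after two filtering rounds, in either direction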;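 note: slope of fluorescence scaled to starting intensity during 10 to 20 s after thallium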
# NCF1 inh = inhibitors of human p47phox binding | p47phox/p22phox peptide binding, fluorescence polarization, 2 h | P14598 | actives 0.53% (n = 220,000) | inhibition, % at 24.7 µM;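 active = inhibition above about 30%, limit read from the data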
# KCC2 secondary = KCC2 (human) modulation, secondary assay; shares compounds with Cl transport mod; HEK293-KCC2, thallium flux, FluoZin2 fluorescence; hits give high values; normalised thallium flux (F/F0 slope) at 10 µM; actives 15% (n = 3,700);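 active = thallium flux slope above the same plate's solvent-only control mean plus 3 SD; inconclusive = the two replicate wells disagree; inactive = no significant difference from solvent-only control wells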
# KCC2 bumet counter = thallium flux persisting under bumetanide in KCC2 cells, counter-screen secondary assay; shares compounds with Cl transport mod; HEK293-KCC2 + bumetanide/ouabain, thallium flux FluoZin2; hits give high values; normalized thallium flux at 10 µM; actives 49% (n = 3,700); AID 1714;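 active = thallium entry rate above the same plate's blocked-transporter control wells by more than 3 SD; inconclusive = the two repeat wells disagree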;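 note: raw slope of fluorescence over initial fluorescence between 10 and 20 s after thallium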
# KCC2 secondary2 = KCC2 (human) modulation, second secondary assay; AID 1715; HEK293-KCC2, thallium flux FluoZin2 fluorescence; actives lie on both sides; F/F0 rise rate, 10–20 s post-thallium; actives 23% (n = 3,700); shares compounds with Cl transport mod; normalized thallium flux at 10 µM;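 active = thallium flux slope more than 3 SD above or below the plate's solvent-only control mean, mostly below; inconclusive = the two repeat wells disagreed; inactive = no significant shift from solvent-only controls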
# HEK293 Tl flux = parental HEK flux effect, counter-screen | shares compounds with Cl transport mod | HEK293 parental cells, thallium flux FluoZin2, ouabain; baseline-ratio fluorescence slope, 10–20 s after thallium | thallium flux rate (normalised fluorescence) at 10 µM | actives 46% (n = 3,700);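 active = thallium flux rate significantly above the same plate's solvent-only control wells, beyond their mean plus 3 SD; inconclusive = the two replicate wells gave conflicting results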
# KCC2 ouabain = modulates human KCC2 on retest with ouabain; shares compounds with Cl transport mod; HEK293-KCC2, thallium flux FluoZin2 fluorescence; bidirectional: low = inhibitor, high = activator; raw Tl+ flux slope (below DMSO = inhibition, above = activation) at 10 µM; actives 48% (n = 3,700); AID 1717;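 active = thallium flux slope beyond 3 SD from same-plate DMSO control mean in most replicates, usually higher, sometimes lower; inconclusive = repeat tests gave conflicting results; inactive = no significant difference from controls in most replicates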;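 note: slope of initial-normalized fluorescence between seconds 10 and 20 after thallium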
# HEK293 Tl flux2 = counter-screen for KCC2 modulators: effect in parental HEK293 cells | shares compounds with Cl transport mod | thallium flux FluoZin-2 fluorescence slope | thallium flux slope at 10 µM | actives 33% (n = 3,700);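 active = thallium flux slope above the same plate's solvent-control mean plus 3 SD in both duplicate wells; inconclusive = duplicate wells that disagreed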;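 note: run without ouabain in cells lacking the KCC2 cotransporter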
# Numbers stand for hits; – = inactive; ? = inconclusive; · = no result shown.
SMILES,WT yeast gro inh,14-3-3 Bad inh,ROMK primary,RBBP9 inh,Cl transport mod,NCF1 inh,KCC2 secondary,KCC2 bumet counter,KCC2 secondary2,HEK293 Tl flux,KCC2 ouabain,HEK293 Tl flux2
Cc1ccc(S(=O)(=O)N(C)CC(=O)N2CCN(C(=O)c3ccco3)CC2)cc1,–,–,–,–,–,–,·,·,·,·,·,·
N#CC(C#N)=C(Nc1ccc(F)cc1)SCc1cccc(Br)c1,–,–,–,–,-3.69,–,–,?,?,0.00963,0.0146,–
COc1ccccc1CN(Cc1nc2ccccc2c(=O)[nH]1)S(=O)(=O)c1ccc(C)cc1,–,–,–,–,·,–,–,–,–,–,–,–
Cc1nc(SCc2cccc(F)c2)c2oc3ccccc3c2n1,·,–,·,–,–,–,·,·,·,·,·,·
CCOC(=O)N1CCN(Cc2nc(N)nc(Nc3ccc(Oc4ccccc4)cc3)n2)CC1,–,–,·,–,-4.12,–,–,–,–,–,–,–
O=S(=O)(NC(=S)NC1CCCCC1)c1ccc(Cl)cc1,–,–,–,–,10.5,–,–,0.0198,–,0.02,0.0251,0.0218
Oc1c(I)cc(I)c2cccnc12,–,–,·,–,78,–,–,0.078,–,0.044,0.084,0.013
O=C(CC1C(=O)NCCN1Cc1c(F)cccc1Cl)NCc1ccccc1 (stereo not drawn),–,–,·,–,–,–,·,·,·,·,·,·
COc1ccccc1OCCC(=O)OCC(=O)Nc1ncc(Cl)cc1Cl,–,–,·,–,–,–,·,·,·,·,·,·
O=C(NCc1ccccc1)C1C2C=CC3(CN(Cc4cccnc4)C(=O)C13)O2 (stereo not drawn),–,–,·,–,–,–,·,·,·,·,·,·
O=c1onc(-c2ccc(Cl)cc2Cl)n1-c1cccnc1,·,–,·,–,–,–,·,·,·,·,·,·
S=C(NCCCN1CCOCC1)NCCCN1CCOCC1,–,–,–,–,–,–,·,·,·,·,·,·
C=CCC(=O)N1CCCC(CNC(=O)c2ccc(-c3ccccc3)cc2)C1 (stereo not drawn),–,–,–,–,-5.5,–,–,–,–,–,0.014,–
N#Cc1c(N)nc(Sc2ccc(Cl)cc2)c(C#N)c1-c1ccccc1Cl,·,–,·,–,–,–,·,·,·,·,·,·
NC(=O)c1ccc2c(=O)n3c(-c4cc(Cl)c(N)c(Cl)c4)csc3nc2c1,·,–,·,·,–,–,·,·,·,·,·,·
O=[N+]([O-])c1cccc(P(=O)(O)c2cccc([N+](=O)[O-])c2)c1,·,–,–,–,–,–,·,·,·,·,·,·
CC(C)(/C=N/NC(=O)CSCc1ccccc1Cl)CCC#N,–,–,–,–,–,–,·,·,·,·,·,·
CCOc1ccccc1C1CC(c2ccc(F)cc2)Nc2nc(N)nn21 (stereo not drawn),–,–,·,–,-3.4,–,–,–,–,–,–,–
COCc1nnc(SCC(=O)Nc2cccc(Cl)c2C)n1-c1ccccc1,–,–,–,–,–,–,·,·,·,·,·,·
O=C(COC(=O)/C=C/c1ccccc1)NCc1ccc(Cl)cc1,–,–,–,–,–,–,·,·,·,·,·,·
CNc1ccc(/C=C(\CCC(=O)O)c2nc3ccccc3s2)cc1[N+](=O)[O-],–,–,–,–,-5.5,–,–,–,0.025,–,0.013,–
CC(SCc1ccccc1)C(=O)Nc1ccc(F)cc1 (stereo not drawn),–,–,·,–,–,–,·,·,·,·,·,·
COc1cccc(-c2nnc(NC(=O)c3ccc4ncsc4c3)o2)c1,–,–,–,–,8.84,–,0.0131,0.0383,–,0.0166,0.0332,?
O=C1CS/C(=C/C(=O)c2cccc(Cl)c2)N1,–,–,–,–,6.79,–,?,0.0236,–,0.0111,0.0513,0.0112
COC(=O)C1=C(N)OC2=C(C(=O)CC(C)(C)C2)C1c1ccccc1OCC#N (stereo not drawn),–,–,–,–,–,–,·,·,·,·,·,·
SMILES,WT yeast gro inh,14-3-3 Bad inh,ROMK primary,RBBP9 inh,Cl transport mod,NCF1 inh,KCC2 secondary,KCC2 bumet counter,KCC2 secondary2,HEK293 Tl flux,KCC2 ouabain,HEK293 Tl flux2
CC(=O)c1sc(N/N=C2\CC3CCC2(C)C3(C)C)nc1C (stereo not drawn),–,–,–,–,–,–,·,·,·,·,·,·
Cc1cccc(NC(=O)CSc2nnc(CNC(=O)c3cccs3)o2)c1C,–,–,–,–,–,–,·,·,·,·,·,·
Cc1ccc2nc(Cl)c(CNCc3ccccc3)cc2c1,–,–,–,–,–,–,·,·,·,·,·,·
CCOC(=O)N1CCN(C(=O)c2cc(C)no2)CC1,–,–,·,·,-3.9,–,–,–,–,–,–,–
COc1ccc(CNC(=O)C2CCC(CNc3nc(=S)[nH]c4ccccc34)CC2)cc1 (stereo not drawn),–,–,–,–,–,–,·,·,·,·,·,·
Cc1cc(=O)[nH]c(SCC(=O)Nc2ccc(C(=O)O)cc2)n1,–,–,–,–,–,–,·,·,·,·,·,·
CCN(CC)S(=O)(=O)c1ccc(N2CCOCC2)c(NC(=O)CCC2CCCCC2)c1,–,–,–,–,–,–,·,·,·,·,·,·
CCOC(=O)c1cc2c(ccn2-c2ccc(F)cc2)n1CC(=O)NC(C)(C)C,–,–,–,–,-5.6,–,–,–,0.024,–,0.017,–
Cc1ccc(C(=O)/C=C/Nc2ccccc2C(N)=O)cc1,–,–,·,–,-3.3,–,–,0.0065,?,–,–,–
CC(C)C(=O)NC(=S)N1CCc2ccccc21,–,–,–,–,5.2,–,–,0.021,?,0.018,0.028,0.017
CC(C)(C)SCCNC(=O)/C=C/c1cccc([N+](=O)[O-])c1,–,–,–,–,3.75,–,–,–,–,–,–,–
CCC(=O)c1cc(F)c(N2CCN(C(=O)Cc3ccccc3)CC2)cc1C,–,–,·,–,-2.9,–,–,–,–,–,0.018,?
Cc1ccc(S(=O)(=O)NC(=S)NC2CCCCC2)cc1,–,–,–,–,13.4,–,0.0156,0.0317,–,?,0.0335,–
COc1ccc(Cc2noc(CN3CCCC(OCc4ccccn4)C3)n2)cc1OC (stereo not drawn),–,–,–,–,–,–,·,·,·,·,·,·
COc1ccc(C(=O)NNC(=S)NC(=O)c2cc(-c3ccccc3)nc3ccccc23)cc1,–,–,·,–,6.6,–,–,0.017,–,0.022,0.026,0.015
